The structures appear in SMILES notation. The source made the active and inactive calls.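 How the source made its calls: active means fitted AC50 at or under twice the sample's top valid tested dose, with viability loss; inconclusive means flat curve with 30 to 70% viability loss, or poor fit; inactive means the rest, including shifts toward viability gain.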

This experiment relates to A375 melanoma viability, CellTiter-Glo ATP luminescence, 24 h. Kind of experiment: A375 melanoma cell viability loss, dose response, counter-screen for MITF inhibitor project, CellTiter-Glo luminescence, dry powder, set 3 (AID 624324). Summed up:
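Assay system: A375 human melanoma cells, MITF-independent line with low MITF expression. Buffer or medium: phenol red-free DMEM, 10% FBS. Dosing: compounds pin-transferred to cells at multiple concentrations. Incubation: 24 h exposure at 37 °C, 5 min room-temperature reagent step. Detection: CellTiter-Glo luminescence measuring cellular ATP. Read-out basis: viability from ATP content.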
(In general: Counterscreens check selectivity or assay interference.)
`CCN1CCN(C2=C(NC(=O)c3ccc(Br)cc3)C(=O)c3ccccc3C2=O)CC1`: the AC50 was 18.4 µM.
For the molecule `CN1CCN(C2=C(NC(=O)c3ccc(Br)cc3)C(=O)c3ccccc3C2=O)CC1`, the AC50 is 15.2 µM.
The same measure for `O=C1C(Nc2ccccc2)=C(N2CCN(c3ccccc3)CC2)C(=O)c2ccccc21`: > 70 µM (inactive); for `COc1ccc(C2=C(N)C(=O)c3ccccc3C2=O)cc1`: > 70 µM (inactive); for `O=C1C(NS(=O)(=O)c2ccccc2)=C(N2CCOCC2)C(=O)c2ccccc21`: 13.8 µM.
As to `NC1=CC(=O)c2ccccc2C1=O`, the AC50 is > 70 µM (inactive).
In the case of `COc1ccc(C(=O)NC2=C(c3ccccc3)C(=O)c3ccccc3C2=O)cc1`, the half-maximal activity concentration (AC50) was 24.8 µM.
The same measure for `O=C(NC1=C(c2ccccc2)C(=O)c2ccccc2C1=O)c1ccco1`: 13.8 µM; for `CCN1CCN(C2=C(N(C)C(C)=O)C(=O)c3ccccc3C2=O)CC1`: 15.2 µM; for `COC1=C(NS(=O)(=O)c2ccccc2)C(=O)c2ccccc2C1=O`: > 70 µM (inactive).
The same measure for `Cc1ccc(C(=O)NC2=C(c3ccccc3)C(=O)c3ccccc3C2=O)o1`: 16 µM.
The same measure for `CC(=O)NC1=C(c2ccc3c(c2)oc2ccccc23)C(=O)c2ccccc2C1=O`: 24.7 µM.
With `CC(=O)N(C)C1=C(N2CCOCC2)C(=O)c2ccccc2C1=O`, the AC50 is 32.9 µM.
The same measure for `O=C(NC1=C(N2CCSCC2)C(=O)c2ccccc2C1=O)c1ccc(Br)cc1`: > 70 µM (inactive); for `CCN1CCN(C2=C(NS(=O)(=O)c3ccc(Br)cc3)C(=O)c3ccccc3C2=O)CC1`: > 70 µM (inactive).
As to `CC(=O)NC1=C(c2cccc(Cl)c2)C(=O)c2ccccc2C1=O`, the AC50 is 9.51 µM.
The same measure for `CCN1CCN(C2=C(NS(=O)(=O)c3cccs3)C(=O)c3ccccc3C2=O)CC1`: > 70 µM (inactive); for `COc1ccc(C2=C(NC(=O)c3cccc(OC)c3)C(=O)c3ccccc3C2=O)cc1`: 27.2 µM; for `C=CCNC1=C(Nc2ccccc2)C(=O)c2ccccc2C1=O`: > 70 µM (inactive).
As to `O=C(CNc1cccc2ccccc12)N/N=C/c1ccc([N+](=O)[O-])o1`, the AC50 was > 70 µM (inactive).
The same measure for `CC1CCN(CC(CS(=O)(=O)c2ccc([N+](=O)[O-])cc2)N2CCC(C)CC2)CC1` (stereo not given): > 70 µM (inactive); for `CC(=O)N(C)C1=C(N2CCCCC2)C(=O)c2ccccc2C1=O`: 29.1 µM.
The same measure for `CCN1CCN(C2=C(NC(=O)c3ccccc3)C(=O)c3ccccc3C2=O)CC1`: 25 µM; for `O=C(NC1=C(Cl)C(=O)c2ccccc2C1=O)c1ccccc1`: 29.9 µM; for `C=CCNC1=C(NS(=O)(=O)c2ccc(Br)cc2)C(=O)c2ccccc2C1=O`: > 70 µM (inactive).
On to `CN1CCN(C2=C(Nc3ccccc3)C(=O)c3ccccc3C2=O)CC1`, for which the concentration at half-maximal activity (AC50) was 27.2 µM.
The same measure for `COc1ccc(C2=C(NC(C)=O)C(=O)c3ccccc3C2=O)cc1`: 13.3 µM; for `C=CCNC1=C(N2CCN(CC)CC2)C(=O)c2ccccc2C1=O`: 15.7 µM; for `O=C(NC1=C(c2ccc(OC(F)(F)F)cc2)C(=O)c2ccccc2C1=O)c1ccccc1`: 23.6 µM.
For the molecule `O=C1C(NS(=O)(=O)c2ccc(Br)s2)=C(N2CCOCC2)C(=O)c2ccccc21`, the AC50 is > 70 µM (inactive).
The same measure for `O=C1C(NS(=O)(=O)c2cccs2)=C(N2CCCCC2)C(=O)c2ccccc21`: > 70 µM (inactive).
The same measure for `CCN(CC)CCCCNC1=C(Nc2ccccc2)C(=O)c2ccccc2C1=O`: > 70 µM (inactive); for `O=C1C(NS(=O)(=O)c2ccc(Br)cc2)=C(c2ccccc2)C(=O)c2ccccc21`: > 70 µM (inactive); for `CCN1CCN(C2=C(NS(=O)(=O)c3ccc(Br)s3)C(=O)c3ccccc3C2=O)CC1`: > 70 µM (inactive).
The same measure for `CCN(CC)CCCNC1=C(N(C)C(C)=O)C(=O)c2ccccc2C1=O`: 6.19 µM.

A word on the AC50: it is the concentration at which the activity in the assay is half-maximal.
